The results in this text go back to PMC6260803 (Angewandte Chemie (International ed. in English), 2015).

As a reminder, the Kd is a measure of binding affinity in units of concentration.

Residues, ends and D or L forms follow the SMILES beside them. *: point of attachment. X1 = O=C(CO[C@H]1O[C@H](CO)[C@@H](O)[C@H](O)[C@@H]1O)*

The target of one assay is griffithsin (GRFT) (Griffithsia sp., UniProt P84801). The assay is classed as binding.
The next assay has as its target immobilized GRFT (Griffithsia sp., UniProt P84801). Kind of assay: SPR analysis of binding to immobilized GRFT. As to conditions: run in triplicate; for binding response to immobilized GRFT (in words): SPR sensorgrams; for dissociation rate (koff) from GRFT (in words) / association rate (kon) to GRFT (in words): SPR, immobilized GRFT. A digest of the protocol:
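Glycopeptide high-mannose mimetics with varied mannose valency and spacing were passed over immobilized griffithsin, with a nonglycosylated peptide as negative control. Runs were in triplicate. Sensorgrams and Langmuir binding curves were generated, and association and dissociation rates were assessed from the sensorgrams.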

The mark [1] stands for this setting: isothermal titration calorimetry, binding to GRFT, value ± spread.

Chain of griffithsin (GRFT) (P84801 whole entry): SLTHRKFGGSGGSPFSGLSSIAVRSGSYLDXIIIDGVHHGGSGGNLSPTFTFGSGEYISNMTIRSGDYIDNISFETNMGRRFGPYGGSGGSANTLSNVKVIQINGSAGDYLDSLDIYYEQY
Chain of immobilized GRFT (P84801 whole entry): as above

On to `CC(=O)N[C@@H](CCCCNC(=O)CO[C@H]1O[C@H](CO)[C@@H](O)[C@H](O)[C@@H]1O)C(=O)NCC(=O)N[C@@H](CCCCNC(=O)CO[C@H]1O[C@H](CO)[C@@H](O)[C@H](O)[C@@H]1O)C(N)=O` [Compound 1], for which the “n (stoichiometry of binding)” value at griffithsin (GRFT) (setting [1]) is reported as 1.56 ± 0.01. Further, on immobilized GRFT, the “binding response to immobilized GRFT (in words)” value (“binding response” for short) is given as “weakest response of any of the glycopeptides”.

Take `CC(=O)N[C@@H](CCCCNC(=O)CO[C@H]1O[C@H](CO)[C@@H](O)[C@H](O)[C@@H]1O)C(=O)NCC(=O)N[C@@H](CCCCNC(=O)CO[C@H]1O[C@H](CO)[C@@H](O)[C@H](O)[C@@H]1O)C(=O)NCC(=O)N[C@@H](CCCCNC(=O)CO[C@H]1O[C@H](CO)[C@@H](O)[C@H](O)[C@@H]1O)C(N)=O` [Compound 2]: the “stoichiometry of binding to GRFT (rounded, as stated in text)” value (shortened to “stoichiometry of binding to GRFT”) on griffithsin (GRFT) (ITC) is 1. The “n (stoichiometry of binding)” value at griffithsin (GRFT) (setting [1]) amounted to 0.96 ± 0.24.

Take `CC(=O)N[C@@H](CCCCNC(=O)CO[C@H]1O[C@H](CO)[C@@H](O)[C@H](O)[C@@H]1O)C(=O)NCC(=O)N[C@@H](CCCCNC(=O)CO[C@H]1O[C@H](CO)[C@@H](O)[C@H](O)[C@@H]1O)C(=O)NCC(=O)N[C@@H](CCCCNC(=O)CO[C@H]1O[C@H](CO)[C@@H](O)[C@H](O)[C@@H]1O)C(=O)NCC(=O)N[C@@H](CCCCNC(=O)CO[C@H]1O[C@H](CO)[C@@H](O)[C@H](O)[C@@H]1O)C(N)=O` [Compound 3]: the “n (stoichiometry of binding)” value at griffithsin (GRFT) (setting [1]) was found to be 0.68 ± 0.03.

Take `CC(=O)N[C@@H](CCCCNC(=O)CO[C@H]1O[C@H](CO)[C@@H](O)[C@H](O)[C@@H]1O)C(=O)NCC(=O)N[C@@H](CCCCNC(=O)CO[C@H]1O[C@H](CO)[C@@H](O)[C@H](O)[C@@H]1O)C(=O)NCC(=O)N[C@@H](CCCCNC(=O)CO[C@H]1O[C@H](CO)[C@@H](O)[C@H](O)[C@@H]1O)C(=O)NCC(=O)N[C@@H](CCCCNC(=O)CO[C@H]1O[C@H](CO)[C@@H](O)[C@H](O)[C@@H]1O)C(=O)NCC(=O)N[C@@H](CCCCNC(=O)CO[C@H]1O[C@H](CO)[C@@H](O)[C@H](O)[C@@H]1O)C(=O)NCC(=O)N[C@@H](CCCCNC(=O)CO[C@H]1O[C@H](CO)[C@@H](O)[C@H](O)[C@@H]1O)C(N)=O` [Compound 4]: the “stoichiometry of binding to GRFT” value on griffithsin (GRFT) (ITC) is 0.5. In addition, on griffithsin (GRFT) (setting [1]), the “n (stoichiometry of binding)” value was found to be 0.52 ± 0.05. For the same molecule, the “dissociation rate (koff) from GRFT (in words)” value (“dissociation rate (koff)” below) at immobilized GRFT was “significantly slower rate than Km3G1 and Km4G1”.

As for `CC(=O)N[C@@H](CCCCNC(=O)CO[C@H]1O[C@H](CO)[C@@H](O)[C@H](O)[C@@H]1O)C(=O)NCC(=O)NCC(=O)N[C@@H](CCCCNC(=O)CO[C@H]1O[C@H](CO)[C@@H](O)[C@H](O)[C@@H]1O)C(=O)NCC(=O)NCC(=O)N[C@@H](CCCCNC(=O)CO[C@H]1O[C@H](CO)[C@@H](O)[C@H](O)[C@@H]1O)C(N)=O` [Compound 5] (Ac-K(X1)GGK(X1)GGK(X1)-NH2; N-terminus and C-terminus assumed), the “n (stoichiometry of binding)” value at griffithsin (GRFT) (setting [1]) amounted to 1.16 ± 0.25.

For `CC(=O)N[C@@H](CCCCNC(=O)CO[C@H]1O[C@H](CO)[C@@H](O)[C@H](O)[C@@H]1O)C(=O)N[C@@H](CCCCNC(=O)CO[C@H]1O[C@H](CO)[C@@H](O)[C@H](O)[C@@H]1O)C(=O)N[C@@H](CCCCNC(=O)CO[C@H]1O[C@H](CO)[C@@H](O)[C@H](O)[C@@H]1O)C(N)=O` [Compound 6], the “n (stoichiometry of binding)” value on griffithsin (GRFT) (setting [1]) came out at 0.98 ± 0.11.

On to `CC(=O)N[C@@H](CCCNC(=O)CO[C@H]1O[C@H](CO)[C@@H](O)[C@H](O)[C@@H]1O)C(=O)N[C@@H](CCCNC(=O)CO[C@H]1O[C@H](CO)[C@@H](O)[C@H](O)[C@@H]1O)C(=O)N[C@@H](CCCNC(=O)CO[C@H]1O[C@H](CO)[C@@H](O)[C@H](O)[C@@H]1O)C(N)=O` [Compound 7], for which, on griffithsin (GRFT) (ITC), the “stoichiometry of binding to GRFT” value came to 1. Also, on griffithsin (GRFT) (setting [1]), the “n (stoichiometry of binding)” value stood at 0.94 ± 0.19.

Consider `CC(=O)N[C@@H](CNC(=O)CO[C@H]1O[C@H](CO)[C@@H](O)[C@H](O)[C@@H]1O)C(=O)N[C@@H](CNC(=O)CO[C@H]1O[C@H](CO)[C@@H](O)[C@H](O)[C@@H]1O)C(=O)N[C@@H](CNC(=O)CO[C@H]1O[C@H](CO)[C@@H](O)[C@H](O)[C@@H]1O)C(N)=O` [Compound 8], for which the “stoichiometry of binding to GRFT” value at griffithsin (GRFT) (ITC) came to 1.5. The “n (stoichiometry of binding)” value at griffithsin (GRFT) (setting [1]) came to 1.38 ± 0.17. The “dissociation rate (koff)” value on immobilized GRFT was “by far the slowest dissociation rate”.

Consider `NC(=O)[C@H](CCCCNC(=O)[C@H](CCCCNC(=O)CO[C@H]1O[C@H](CO)[C@@H](O)[C@H](O)[C@@H]1O)NC(=O)CO[C@H]1O[C@H](CO)[C@@H](O)[C@H](O)[C@@H]1O)NC(=O)[C@H](CCCCNC(=O)CO[C@H]1O[C@H](CO)[C@@H](O)[C@H](O)[C@@H]1O)NC(=O)CO[C@H]1O[C@H](CO)[C@@H](O)[C@H](O)[C@@H]1O` [Compound 10], for which the “stoichiometry of binding to GRFT” value at griffithsin (GRFT) (ITC) is given as 2. Further, the “n (stoichiometry of binding)” value on griffithsin (GRFT) (setting [1]) is 1.96 ± 0.09. On immobilized GRFT, the “association rate (kon) to GRFT (in words)” value is given as “slower kon rates” and the “dissociation rate (koff)” value was “very slow koff rates”.

Turning to `NC(=O)[C@H](CCCCNC(=O)CNC(=O)[C@H](CCCCNC(=O)CO[C@H]1O[C@H](CO)[C@@H](O)[C@H](O)[C@@H]1O)NC(=O)CO[C@H]1O[C@H](CO)[C@@H](O)[C@H](O)[C@@H]1O)NC(=O)CNC(=O)[C@H](CCCCNC(=O)CO[C@H]1O[C@H](CO)[C@@H](O)[C@H](O)[C@@H]1O)NC(=O)CO[C@H]1O[C@H](CO)[C@@H](O)[C@H](O)[C@@H]1O` [Compound 11], the “stoichiometry of binding to GRFT” value at griffithsin (GRFT) (ITC) came out at 1.5. Also, the “n (stoichiometry of binding)” value on griffithsin (GRFT) (setting [1]) is 1.45 ± 0.12. Moreover, on immobilized GRFT, the “association rate (kon) to GRFT (in words)” value was “slower kon rates” and the “dissociation rate (koff)” value is “very slow koff rates”.

`NC(=O)[C@H](CCCCNC(=O)[C@H](CCCCNC(=O)CNC(=O)CO[C@H]1O[C@H](CO)[C@@H](O)[C@H](O)[C@@H]1O)NC(=O)CNC(=O)CO[C@H]1O[C@H](CO)[C@@H](O)[C@H](O)[C@@H]1O)NC(=O)[C@H](CCCCNC(=O)CNC(=O)CO[C@H]1O[C@H](CO)[C@@H](O)[C@H](O)[C@@H]1O)NC(=O)CNC(=O)CO[C@H]1O[C@H](CO)[C@@H](O)[C@H](O)[C@@H]1O` [Compound 12]: the “stoichiometry of binding to GRFT” value on griffithsin (GRFT) (ITC) was 1. Further, on griffithsin (GRFT) (ITC, Kd of 12 versus 10 and 11), the “Kd lower compared to glycopeptides 10 and 11” value was “approximately 30 fold”. For the same molecule, the “n (stoichiometry of binding)” value at griffithsin (GRFT) (setting [1]) was 1.08 ± 0.08.

As to `CC(=O)N[C@@H]1[C@@H](O)[C@H](O[C@@H]2O[C@H](CO)[C@@H](O[C@@H]3O[C@H](CO[C@H]4O[C@H](CO[C@H]5O[C@H](CO)[C@@H](O)[C@H](O)[C@@H]5O[C@H]5O[C@H](CO)[C@@H](O)[C@H](O)[C@@H]5O)[C@@H](O)[C@H](O[C@H]5O[C@H](CO)[C@@H](O)[C@H](O)[C@@H]5O[C@H]5O[C@H](CO)[C@@H](O)[C@H](O)[C@@H]5O)[C@@H]4O)[C@@H](O)[C@H](O[C@H]4O[C@H](CO)[C@@H](O)[C@H](O)[C@@H]4O[C@H]4O[C@H](CO)[C@@H](O)[C@H](O)[C@@H]4O[C@H]4O[C@H](CO)[C@@H](O)[C@H](O)[C@@H]4O)[C@@H]3O)[C@H](O)[C@H]2NC(C)=O)[C@@H](CO)O[C@H]1NC(=O)C[C@H](N)C(=O)O` [Compound 14, Man9GlcNAc2Asn, reference compound], at griffithsin (GRFT) (setting [1]), binding was characterised by a dissociation constant (Kd) of 540 ± 270 nM and the “n (stoichiometry of binding)” value is on record as 1.39 ± 0.12. For the same molecule, the “dissociation rate (koff)” value on immobilized GRFT is given as “slower koff rate than nonamannoside 13”.

Regarding chitobiose [reference compound], on immobilized GRFT, the “binding response” value is given as “Negligible binding”.

For pentamannoside [reference compound], the “binding response” value at immobilized GRFT is reported as “Negligible binding”.
